Arbovirus inh – antivirals against arbovirus infection, primary screen, cell-based, full library, 10K replicate subset | 200,000 compounds, 0.37% hits | inhibition, % at 10 µM | AID 1251, 2008 | arbovirus infection cell-based antiviral screen; in the data active means inhibition above about 30%
WT yeast gro inh – growth inhibition of WT strain, primary screen, mitochondrial fusion inhibitor project, WT and mutant strains, chemical genetic | AID 1362, 2008 | 190,000 compounds, 2.1% hits | inhibition, % at 10 µM | mitochondrial fusion phenotypic screen; in the data active means inhibition above about 58%; tested in S. cerevisiae
TNAP inh hiacc – human TNAP enzyme inhibitors, primary screen, biochemical, luminescent, high phosphate acceptor level, uHTS | Alkaline phosphatase, tissue-nonspecific isozyme (Homo sapiens), P05186 | purified TNAP, CDP-star luminescence, 1 M DEA | inhibition, % at 20 µM | 200,000 compounds, 0.03% hits;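 active means over 50% inhibition of tissue-nonspecific alkaline phosphatase at 20 µM in the single-dose screen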
Target sequence (P05186 whole entry, looked up): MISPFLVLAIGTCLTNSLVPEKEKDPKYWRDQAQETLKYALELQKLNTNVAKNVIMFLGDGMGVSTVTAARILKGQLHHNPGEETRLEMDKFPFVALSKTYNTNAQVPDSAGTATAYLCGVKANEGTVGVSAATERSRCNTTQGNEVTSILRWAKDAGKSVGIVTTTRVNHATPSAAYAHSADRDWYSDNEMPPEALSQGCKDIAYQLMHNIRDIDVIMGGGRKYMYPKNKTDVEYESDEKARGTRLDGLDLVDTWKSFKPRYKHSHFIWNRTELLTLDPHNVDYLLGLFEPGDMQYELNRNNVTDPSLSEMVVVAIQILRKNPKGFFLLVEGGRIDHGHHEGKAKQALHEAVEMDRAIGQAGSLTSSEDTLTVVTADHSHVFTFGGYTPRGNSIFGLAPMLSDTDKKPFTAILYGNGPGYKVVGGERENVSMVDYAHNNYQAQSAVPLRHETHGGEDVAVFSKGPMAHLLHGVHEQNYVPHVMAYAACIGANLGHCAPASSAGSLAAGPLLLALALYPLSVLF
TNAP act hiacc – TNAP activators at high phosphate acceptor level, primary screen, biochemical, luminescence, uHTS; Alkaline phosphatase, tissue-nonspecific isozyme (Homo sapiens), P05186; purified TNAP, CDP-star luminescence, 1 M DEA, 30 min; active compounds read high; 0 = EDTA background, 1 = DMSO-only activity; activation factor at 20 µM; 200,000 tested, under 10 active; AID 1136, 2008;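 active means activation factor at least 2 at 20 µM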
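Test system – human TNAP · Doses – 20 µM single point · Incubation – 30 min, room temperature · Signal – luminescent substrate turnover signal · Read-out basis – activation factor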
TNAP inh no acc – human TNAP enzyme inhibitors, primary screen, biochemical, luminescent, no phosphate acceptor, uHTS; purified TNAP, CDP-star luminescence, 30 min; Alkaline phosphatase, tissue-nonspecific isozyme (Homo sapiens), P05186; inhibition, % at 20 µM; 200,000 compounds, 0.26% hits; AID 1012, 2008;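 active means tissue-nonspecific alkaline phosphatase inhibition above about 50% at 20 µM in the single-dose screen, limit read from the data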
Of the large screens only hits and unclear results are named; the others gave an inactive call. Compounds with a hit are over-represented: about 2.6% of the library has one in this group of screens.

CC1=NOC(=O)/C1=C\c1ccc(-c2ccc(Br)cc2)o1	WT yeast gro inh 75
CC(=O)C1=C(c2cccc([N+](=O)[O-])c2)N(C(C)=O)n2c(C)nnc2S1	WT yeast gro inh 60, TNAP inh no acc 63
Cc1ccc(NC(=O)NC(=O)CSc2nnc(-c3ccc(Cl)cc3Cl)n2N)c(C)c1	none
COc1ccccc1-c1c(C)nn2c(N3CCN(c4ccccc4OC)CC3)cc(C)nc12	none
O=C(COC(=O)c1ccc(F)c(S(=O)(=O)N2CCCCC2)c1)NCc1ccc(F)cc1	none
CCOc1cccc(-c2cc(-c3n[nH]c(=S)n3CC)c3ccccc3n2)c1	WT yeast gro inh 67
O=C(CC(Nc1ccc(F)cc1)c1ccccc1)c1ccccc1 (stereo not given)	WT yeast gro inh 78
COc1ccc2nc(Cl)c(C#N)cc2c1	none
Cc1cccc(NC(=S)NC(C)CCc2ccccc2)c1 (stereo not given)	WT yeast gro inh 74
CCOc1ccc2c(c1)OC(c1ccc(C)cc1)(C(F)(F)F)NC2=O (stereo not given)	WT yeast gro inh 60
COC(=O)c1ccccc1NC(=O)c1cc(C2CC2)on1	none
CN(C)CCCN(C(=O)COc1ccc(Cl)cc1)c1nc2ccc(F)cc2s1	WT yeast gro inh 61
O=C(Nc1nonc1NC(=O)C1CCCCC1)C1CCCCC1	none
COc1ccc(-n2cc(-c3ccc(OC(F)F)cc3)[n+]3c2CCCCC3)cc1	none
COc1ccc(-n2ncc3c(SCC(=O)N4CCN(c5ccccc5OC)CC4)ncnc32)cc1	none
Cc1ccc(S(=O)(=O)NCC2(c3ccccc3)CCOCC2)cc1	none
CCN1/C(=C\c2ccc3cc(C)ccc3[n+]2CC)Sc2cc(C)c(C)cc21	WT yeast gro inh 88
Cc1ccc(-c2nc(Nc3ccccc3)n[nH]2)cc1	TNAP inh no acc 50
NC(=O)c1c(NC(=O)CSc2nnc(-c3ccccc3)n2CC2CCCO2)sc2c1CCC2 (stereo not given)	none
CCCCNC(=S)N1CCN(c2ccccc2Cl)CC1	WT yeast gro inh 66
Cc1sc2nc(CN(C(=O)c3cccs3)C3CCCC3)[nH]c(=O)c2c1C	none
Cc1nnc(NN2CCOCC2)[nH]c1=O	none
Cc1cccc(C)c1N1CCN(c2nc(N(C)C)oc(=O)c2C#N)CC1	none
N=C1/C(=C/c2ccc(-c3cccc(C(=O)O)c3)o2)C(=O)N=C2SC=C(c3ccccc3)N12	Arbovirus inh 42
CC(=O)OCC(=O)NCC(=O)c1c[nH]c2ccccc12	none
O=C1NN=C(c2ccc(Br)cc2)CC1c1ccc(Cl)cc1 (stereo not given)	WT yeast gro inh 58
NC(=O)c1c(NC(NC(=O)c2ccco2)C(=O)c2ccc(Cl)cc2)sc2c1CCCC2 (stereo not given)	none
O=C(Nc1ccc(NC(=S)NC(=O)c2ccccc2F)cc1)c1cccs1	WT yeast gro inh 63
Cc1cc(NC(=O)COC(=O)c2cccc(O)c2)no1	TNAP inh no acc 52
Cc1cccc(-n2ncc3c(N)ncnc32)c1	none
COc1ccccc1C(=O)Nc1ccc2c(c1)nc1n2CCSC1	TNAP inh no acc 68
COc1cc(/C=C/c2sc3ccccc3[n+]2CCCS(=O)(=O)[O-])ccc1O	TNAP inh hiacc 56.9, TNAP inh no acc 55.3
CCOC(=O)C1CCC(CN(Cc2ccccc2C)S(=O)(=O)c2ccc([N+](=O)[O-])cc2)CC1 (stereo not given)	WT yeast gro inh 74.1
CC(=O)Nc1nc(COc2ccccc2)cs1	none
Cc1ccc(-c2n[nH]c(=S)n2/N=C\c2ccco2)cc1	none
Cc1cc2c(cc1C)CSC(c1ccccc1OC(=O)C(C)(C)C)SC2	WT yeast gro inh 64
COC(=O)c1nn(-c2ccc(OC)cc2)c(=O)cc1O	none
CC(=O)N(C)c1ccc(NC(=O)c2cnn(C)c2)cc1	none
CCOC(=O)CSc1nnc(Cn2nnc(-c3ccccc3)n2)n1C	none
Cc1cc(N)n(-c2ncnc3scc(-c4ccc(Cl)cc4)c23)n1	none
O=c1c2ccccc2sn1-c1ccccc1	none
Cc1ccc(O)c(-c2cc(-c3cccc(Br)c3)n[nH]2)c1	none
CC(=O)Nc1ccc(NC(=O)CSc2nnc(-c3ccccc3)n2Cc2ccc3c(c2)OCO3)cc1	WT yeast gro inh 65.6
CCc1ccc(C(C)NC(=O)/C(C#N)=C\c2cn[nH]c2-c2ccccc2)cc1 (stereo not given)	WT yeast gro inh 59.0
CCC(C)n1cnc2c(c1=O)c1nc3ccccc3nc1n2Cc1ccc(OC)cc1 (stereo not given)	WT yeast gro inh 65
Cc1cc(/C=N/n2cnnc2)c(C)n1-c1ccc(OCc2ccc(Cl)cc2)cc1	WT yeast gro inh 66
Cc1cc(N=Cc2c(O)ccc3ccccc23)no1	none
CCC(C)c1ccc(NC(=O)COc2c(F)c(F)c(C(F)(F)F)c(F)c2F)cc1 (stereo not given)	WT yeast gro inh 70
COc1ccc(-c2cc(CNS(=O)(=O)c3ccc(F)cc3)on2)cc1	none
Cc1cc(NS(=O)(=O)Cc2ccccc2)no1	none
Cc1cccc2sc(N(CCCN(C)C)C(=O)c3sc4ccccc4c3Cl)nc12	WT yeast gro inh 88
CCN1/C(=C\C=C(C(C)=O)C(C)=O)Sc2ccccc21	none
Cc1cccc(NC(=S)NC2CCCCCC2)c1C	none
O=c1cc(N2CCOCC2)cnn1-c1ccccc1	none
CC(C)(C)n1nnnc1C(c1cccnc1)N(Cc1ccccc1)Cc1cccs1 (stereo not given)	WT yeast gro inh 81
CC(C)CCNC(=O)CCCOc1cc(=O)n(C)c2ccccc12	WT yeast gro inh 96.5
CC(/C=N/n1c(-c2ccc(Cl)cc2)n[nH]c1=S)=C\c1ccco1	WT yeast gro inh 71.9
COc1ccc(/C=N\NC(=O)c2ccc(=O)[nH]n2)cc1O	none
Cc1cccnc1Nc1nc(-c2ccc(O)c(O)c2)cs1	none
Nc1nc(CN2CCN(c3ccccn3)CC2)nc(Nc2ccc(Cl)cc2)n1	none
CC(C)Sc1nc2ncnc(N)c2[nH]1	TNAP inh no acc 58
Fc1ccc(C2c3cccn3CCN2C(=S)Nc2cccc(Br)c2)cc1 (stereo not given)	WT yeast gro inh 86
COc1c(OC(C)=O)ccc(/C=C/c2ccc3ccccc3n2)c1[N+](=O)[O-]	WT yeast gro inh 68
COc1ccccc1-c1nnc(SCc2ccccn2)n1C	none
COc1ccc(S(=O)(=O)N2c3cc(C)ccc3OCC2C(C)(C)C)cc1 (stereo not given)	none
COc1ccc(NS(=O)(=O)c2ccc3c(c2)Cc2ccccc2-3)cn1	WT yeast gro inh 60
Cc1c(Cl)cccc1NC(=O)c1cc(-c2ccccc2O)n[nH]1	Arbovirus inh 30, WT yeast gro inh 68
O=C(Nn1c(-c2ccccc2)nc2ccccc2c1=O)C1CCC1	WT yeast gro inh 70.2

Screens (PubChem)
